Source: PMC6045484 (ACS Omega, 2018)
Values after ≈ are worked out from the molar mass of the structure shown.

Key:
[1] = tested on: C. albicans ATCC90028; assay: in vitro antifungal activity; type: cell-based, Candida albicans
How it was run: (§1)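 Modified NCCLS broth method in Sabouraud dextrose. Inoculum set by OD630 to 1.5 × 10^3 CFU/mL. Test compound serially diluted in 20% DMSO/saline, duplicate wells, up to 20 μg/mL. Incubated 70–74 h at 35 °C; 530 nm read before and after. IC50 is 50% growth inhibition; MIC is no detectable growth. MFC from clear wells subcultured on agar. Amphotericin B control.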

[2] = tested on: SK-MEL, KB, BT-549, SK-OV-3, VERO and LLC-PK1 cells; assay: cytotoxicity, neutral red uptake assay; type: cell-based, mammalian; conditions: highest test concentration 4760 ng/mL
How it was run: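 Cells seeded at 25 000/well and allowed 24 h to reach confluence. Test compound was then added and incubated 48 h. Viable cells were counted by a modified neutral red uptake method. The panel was four human cancer lines and two noncancerous mammalian kidney lines. Doxorubicin served as positive control and DMSO as negative control.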

[3] = tested on: P. falciparum (W2); assay: in vitro antimalarial activity, plasmodial LDH; type: cell-based, Plasmodium falciparum; conditions: Plasmodium falciparum, W2, 72 h, read-out: P. falciparum (W2) IC50, CQ-resistant W2 strain, 72 h
How it was run: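 P. falciparum-infected erythrocytes (2% parasitemia, 2% hematocrit) in RPMI 1640 with 10% human serum and 60 μg/mL amikacin. Exposed to test compound dilutions for 72 h at 37 °C under 90% N2/5% O2/5% CO2. LDH measured with Malstat reagent (30 min, room temperature), then NBT/PES for 1 h in the dark, stopped with 5% acetic acid, read at 650 nm. IC50 from dose-response curves.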

[4] = tested on: SA (ATCC29213); assay: in vitro antibacterial activity; type: cell-based; conditions: Staphylococcus aureus
How it was run: (§2)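 Test compound serially diluted in 20% DMSO/saline and plated in duplicate, up to 20 μg/mL. Inoculum in cation-adjusted Mueller–Hinton broth, pH 7.3, set by OD630 to 5 × 10^5 CFU/mL. Incubated 16–20 h at 35 °C; 530 nm read before and after. IC50 is 50% growth inhibition; MIC is no detectable growth. MBC from clear wells subcultured on agar. Ciprofloxacin control.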

[5] = tested on: C. neoformans ATCC90113; assay: in vitro antifungal activity; type: cell-based, Cryptococcus neoformans; conditions: Cryptococcus neoformans
How it was run: as §1

[6] = tested on: A. fumigatus ATCC 90906; assay: in vitro antifungal activity; type: cell-based, Aspergillus fumigatus; conditions: Aspergillus fumigatus
How it was run: as §1

[7] = tested on: C. krusei ATCC6258; assay: in vitro antifungal activity; type: cell-based, Candida krusei
How it was run: as §1

[8] = tested on: P. falciparum (D6); assay: in vitro antimalarial activity, plasmodial LDH; type: cell-based, Plasmodium falciparum; conditions: Plasmodium falciparum, D6, 72 h, read-out: P. falciparum (D6) IC50
[9] = tested on: L. donovani promastigotes; assay: in vitro antileishmanial activity, alamarBlue assay; type: cell-based, Leishmania donovani; conditions: Leishmania donovani, 48 h
[10] = tested on: M. intracellulare (ATCC23068); assay: in vitro antibacterial activity, modified alamarBlue procedure; type: cell-based, Mycobacterium intracellulare; conditions: Mycobacterium intracellulare
How it was run: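 Modified alamarBlue microplate method. Test compound serially diluted in 20% DMSO/saline, duplicate wells, up to 20 μg/mL. Inoculum 2.0 × 10^6 CFU/mL in Middlebrook 7H9 with OADC, pH 7.3, containing 5% alamarBlue. Incubated 70–74 h at 37 °C, 10% CO2; fluorescence 544ex/590em read before and after. MIC: no blue-to-pink change. MBC by subculturing blue wells on agar. Ciprofloxacin control.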

[11] = tested on: P. berghei (sensitive strain); assay: blood-schizontocidal activity against P. berghei infection in mice; type: in vivo, Plasmodium berghei; conditions: Swiss mice
How it was run: (§3)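 Swiss mice of either sex (about 15–20 g, same age), six per group, inoculated intraperitoneally on day 0 with 1 × 10^7 infected erythrocytes from a donor mouse. Oral test compound at 100, 50, 25 or 10 mg/kg, CQ diphosphate (10 mg/kg/day × 4) or vehicle started 4 h later, on D0 to D+3. Giemsa tail-blood smears on D+4 and D+7. Curative: parasites eliminated, no relapse, all mice surviving to D+60.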

[12] = tested on: MRSA (ATCC33591); assay: in vitro antibacterial activity; type: cell-based, methicillin-resistant Staphylococcus aureus; conditions: Staphylococcus aureus, ATCC33591|MRSA, read-out: MIC, MRSA
How it was run: as §2

[13] = tested on: C. glabrata ATCC90030; assay: in vitro antifungal activity; type: cell-based, Candida glabrata
How it was run: as §1

[14] = tested on: multidrug-resistant P. yoelii nigeriensis; assay: blood-schizontocidal activity against P. yoelii nigeriensis infection in mice; type: in vivo, Plasmodium yoelii nigeriensis; conditions: Swiss mice
How it was run: as §3

[15] = tested on: CQ-sensitive (CQS) and CQ-resistant (CQR) strains; conditions: strain not stated ref 11; cited from earlier work

CCCCCCCOc1c(OC)cc(NC(C)CCCN)c2nc(C(C)(C)C)ccc12 (centres unmarked) [compound 48, N^4-(2-tert-Butyl-5-(heptyloxy)-6-methoxyquinolin-8-yl)pentane-1,4-diamine]
C. albicans MFC [1]: 10.00 µg/mL | C. albicans MIC [1]: 10.00 µg/mL | IC50 ([1]; Candida albicans, ATCC90028, read-out: C. albicans IC50): 4.93 µg/mL (≈ 11.5 µM) | MIC ([1]; Candida albicans, ATCC90028, read-out: C. albicans MIC): 10 µg/mL (≈ 23.3 µM) | cytotoxicity CTX [2]: NC (NC, not cytotoxic up to 4760 ng/mL (4.76 μg/mL)) | IC50 [3]: 0.037 µg/mL (≈ 0.0861 µM) | IC50 ([4]; ATCC29213, read-out: IC50 (concentration that affords 50% growth inhibition), SA): 2.77 µg/mL (≈ 6.45 µM) | MBC ([4]; ATCC29213, read-out: MBC (minimum bactericidal concentration), SA): 20 µg/mL (≈ 46.5 µM) | MIC ([4]; ATCC29213, read-out: MIC, SA): 5 µg/mL (≈ 11.6 µM) | IC50 ([5]; ATCC90113, read-out: C. neoformans IC50): 2.07 µg/mL (≈ 4.82 µM) | MFC ([5]; ATCC90113, read-out: C. neoformans MFC): 2.5 µg/mL (≈ 5.82 µM) | MIC ([5]; ATCC90113, read-out: C. neoformans MIC): 2.5 µg/mL (≈ 5.82 µM) | IC50 ([6]; ATCC90906, read-out: A. fumigatus IC50): 6 µg/mL (≈ 14 µM) | MFC ([6]; ATCC90906, read-out: A. fumigatus MFC): > 20 µg/mL | MIC ([6]; ATCC90906, read-out: A. fumigatus MIC): > 20 µg/mL | C. krusei MFC [7]: 5.00 µg/mL | C. krusei MIC [7]: 5.00 µg/mL | IC50 [8]: 0.05 µg/mL (≈ 0.116 µM) | IC50 ([9]; read-out: L. donovani IC50, promastigotes, 48 h): 5 µg/mL (≈ 11.6 µM) | IC90 ([9]; read-out: L. donovani IC90, promastigotes, 48 h): > 40 µg/mL | IC50 ([10]; ATCC23068, read-out: IC50 (concentration that affords 50% growth inhibition), M. intracellulare): 3.72 µg/mL (≈ 8.66 µM) | MBC ([10]; ATCC23068, read-out: MBC (minimum bactericidal concentration), M. intracellulare): 5 µg/mL (≈ 11.6 µM) | MIC ([10]; ATCC23068, read-out: MIC, M. intracellulare): 5 µg/mL (≈ 11.6 µM) | P. berghei blood-schizontocidal activity (mice cured/treated) ([11]; 10 mg/kg/day × 4, oral): active (4/6) | P. berghei blood-schizontocidal activity (mice cured/treated) ([11]; 25 mg/kg/day × 4, oral): curative (6/6) | P. berghei blood-schizontocidal activity (mice cured/treated) ([11]; 50 mg/kg/day × 4, oral): curative (6/6) | P. berghei blood-schizontocidal activity (mice cured/treated) ([11]; 100 mg/kg/day × 4, oral): curative (6/6) | MIC [12]: 5 µg/mL (≈ 11.6 µM) | C. glabrata MFC [13]: 5.00 µg/mL | C. glabrata MIC [13]: 5.00 µg/mL | P. yoelii nigeriensis blood-schizontocidal activity (mice cured/treated) ([14]; 25 mg/kg/day × 4, oral): inactive (0/6) | P. yoelii nigeriensis blood-schizontocidal activity (mice cured/treated) ([14]; 50 mg/kg/day × 4, oral): active (3/6) | P. yoelii nigeriensis blood-schizontocidal activity (mice cured/treated) ([14]; 100 mg/kg/day × 4, oral): active (4/6)

CCN(CC)CCCC(C)Nc1ccnc2cc(Cl)ccc12 (centres unmarked) [CQ, chloroquine, reference compound]
IC50 [3]: 0.14 µg/mL (≈ 0.438 µM) | IC50 [8]: 0.015 µg/mL (≈ 0.0469 µM) | in vitro antimalarial activity IC50 [15]: 0.113 µg/mL | P. berghei blood-schizontocidal activity (mice cured/treated) ([11]; 10 mg/kg/day × 4, oral): active (2/6) | P. berghei blood-schizontocidal activity (mice cured/treated) ([11]; 25 mg/kg/day × 4, oral): curative (6/6) | P. berghei blood-schizontocidal activity (mice cured/treated) ([11]; 50 mg/kg/day × 4, oral): curative (6/6) | P. berghei blood-schizontocidal activity (mice cured/treated) ([11]; 100 mg/kg/day × 4, oral): curative (6/6) | P. yoelii nigeriensis blood-schizontocidal activity (mice cured/treated) ([14]; 25 mg/kg/day × 4, oral): inactive (0/6) | P. yoelii nigeriensis blood-schizontocidal activity (mice cured/treated) ([14]; 50 mg/kg/day × 4, oral): inactive (0/6) | P. yoelii nigeriensis blood-schizontocidal activity (mice cured/treated) ([14]; 100 mg/kg/day × 4, oral): inactive (0/6)

COc1cc(NC(C)CCCN)c2nc(C(C)(C)C)ccc2c1 (centres unmarked) [2-tert-butylprimaquine]
in vitro antimalarial activity IC50 [15]: 0.039 µg/mL
